Measurements taken from ChEMBL document CHEMBL3259728, “Design, synthesis and biological evaluation of some novel substituted quinazolines as antitumor agents” (2014).

Columns and labels:
Assay type in all cases: functional
SK-MEL-2 = experiment: Growth inhibition of human SK-MEL-2 cells at 10 uM after 48 hrs by SRB assay; settings: SK-MEL-2, 48 h, read-out: GI
Summary of the method: (§1)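 NCI-60 primary one-dose screen run at the US NCI, with human tumour lines from nine cancer types. Compound added once at 10^-5 M, followed by 48 h incubation. End point was sulforhodamine B protein staining read spectrophotometrically. Result given as percent growth of treated cells against untreated controls, reported as % growth inhibition.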

[1] = Growth inhibition of human OVCAR8 cells at 10 uM after 48 hrs by SRB assay; settings: OVCAR-8, 48 h, read-out: GI; summary of the method: as §1
NCI-H226 = experiment: Growth inhibition of human NCI-H226 cells at 10 uM after 48 hrs by SRB assay; settings: NCI-H226, 48 h, read-out: GI; summary of the method: as §1
[2] = Growth inhibition of human SF539 cells at 10 uM after 48 hrs by SRB assay; settings: SF-539, 48 h, read-out: GI; summary of the method: as §1
MDA-MB-231 = experiment: Growth inhibition of human MDA-MB-231 cells at 10 uM after 48 hrs by SRB assay; settings: MDA-MB-231, 48 h, read-out: GI; summary of the method: as §1
PC-3 = experiment: Growth inhibition of human PC3 cells at 10 uM after 48 hrs by SRB assay; settings: PC-3, 48 h, read-out: GI; summary of the method: as §1
MDA-MB-435 = experiment: Growth inhibition of human MDA-MB-435 cells at 10 uM after 48 hrs by SRB assay; settings: MDA-MB-435, 48 h, read-out: GI; summary of the method: as §1
[3] = Growth inhibition of human OVCAR5 cells at 10 uM after 48 hrs by SRB assay; settings: OVCAR-5, 48 h, read-out: GI; summary of the method: as §1
[4] = Growth inhibition of human UO31 cells at 10 uM after 48 hrs by SRB assay; settings: UO-31, 48 h, read-out: GI; summary of the method: as §1
CCRF-CEM = experiment: Growth inhibition of human CCRF-CEM cells at 10 uM after 48 hrs by SRB assay; settings: read-out: GI
Summary of the method: (§2)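 NCI primary one-dose screen. A single concentration of 10^-5 M was added to the cell culture, followed by 48 h incubation and an SRB protein-dye endpoint read spectrophotometrically. Results are growth percentage relative to untreated control cells, reported as % growth inhibition.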

NCI-H322M = experiment: Growth inhibition of human NCI-H322M cells at 10 uM after 48 hrs by SRB assay; settings: read-out: GI; summary of the method: as §1
SK-OV-3 = experiment: Growth inhibition of human SKOV3 cells at 10 uM after 48 hrs by SRB assay; settings: SK-OV-3, 48 h, read-out: GI; summary of the method: as §1
HOP-62 = experiment: Growth inhibition of human HOP62 cells at 10 uM after 48 hrs by SRB assay; settings: HOP-62, 48 h, read-out: GI; summary of the method: as §1
SW-620 = experiment: Growth inhibition of human SW620 cells at 10 uM after 48 hrs by SRB assay; settings: SW-620, 48 h, read-out: GI; summary of the method: as §1
IGROV-1 = experiment: Growth inhibition of human IGROV1 cells at 10 uM after 48 hrs by SRB assay; settings: IGROV-1, 48 h, read-out: GI; summary of the method: as §1
Malme-3M = experiment: Growth inhibition of human MALME-3M cells at 10 uM after 48 hrs by SRB assay; settings: read-out: GI; summary of the method: as §1
SN12C = experiment: Growth inhibition of human SN12C cells at 10 uM after 48 hrs by SRB assay; settings: read-out: GI; summary of the method: as §1
COLO 205 = experiment: Growth inhibition of human COLO205 cells at 10 uM after 48 hrs by SRB assay; settings: COLO 205, 48 h, read-out: GI; summary of the method: as §2
SR = experiment: Growth inhibition of human SR cells at 10 uM after 48 hrs by SRB assay; settings: read-out: GI; summary of the method: as §1
DU-145 = experiment: Growth inhibition of human DU145 cells at 10 uM after 48 hrs by SRB assay; settings: DU-145, 48 h, read-out: GI; summary of the method: as §1
NCI-H460 = experiment: Growth inhibition of human NCI-H460 cells at 10 uM after 48 hrs by SRB assay; settings: NCI-H460, 48 h, read-out: GI; summary of the method: as §1
SNB-19 = experiment: Growth inhibition of human SNB19 cells at 10 uM after 48 hrs by SRB assay; settings: SNB-19, 48 h, read-out: GI; summary of the method: as §1
NCI-H522 = experiment: Growth inhibition of human NCI-H522 cells at 10 uM after 48 hrs by SRB assay; settings: NCI-H522, 48 h, read-out: GI; summary of the method: as §1
[5] = Growth inhibition of human HCT15 cells at 10 uM after 48 hrs by SRB assay; settings: HCT-15, 48 h, read-out: GI; summary of the method: as §1
[6] = Growth inhibition of human NCI-ADR-RES cells at 10 uM after 48 hrs by SRB assay; settings: read-out: GI; summary of the method: as §1
786-0 = experiment: Growth inhibition of human 786-0 cells at 10 uM after 48 hrs by SRB assay; settings: 786-0, 48 h, read-out: GI; summary of the method: as §2
[7] = Growth inhibition of human UACC62 cells at 10 uM after 48 hrs by SRB assay; settings: UACC-62, 48 h, read-out: GI; summary of the method: as §1
M14 = experiment: Growth inhibition of human M14 cells at 10 uM after 48 hrs by SRB assay; settings: M14, 48 h, read-out: GI; summary of the method: as §1
U-251 = experiment: Growth inhibition of human U251 cells at 10 uM after 48 hrs by SRB assay; settings: U-251, 48 h, read-out: GI; summary of the method: as §1
[8] = Growth inhibition of human HCC2998 cells at 10 uM after 48 hrs by SRB assay; settings: HCC 2998, 48 h, read-out: GI; summary of the method: as §1
[9] = Growth inhibition of human LOXIMVI cells at 10 uM after 48 hrs by SRB assay; settings: LOX IMVI, read-out: GI; summary of the method: as §1
[10] = Growth inhibition of human BT549 cells at 10 uM after 48 hrs by SRB assay; settings: BT-549, 48 h, read-out: GI; summary of the method: as §2
[11] = Growth inhibition of human OVCAR3 cells at 10 uM after 48 hrs by SRB assay; settings: OVCAR-3, 48 h, read-out: GI; summary of the method: as §1
SK-MEL-5 = experiment: Growth inhibition of human SK-MEL-5 cells at 10 uM after 48 hrs by SRB assay; settings: SK-MEL-5, 48 h, read-out: GI; summary of the method: as §1
K562 = experiment: Growth inhibition of human K562 cells at 10 uM after 48 hrs by SRB assay; settings: K562, 48 h, read-out: GI; summary of the method: as §1
[12] = Growth inhibition of human EKVX cells at 10 uM after 48 hrs by SRB assay; settings: read-out: GI; summary of the method: as §1
HCT-116 = experiment: Growth inhibition of human HCT116 cells at 10 uM after 48 hrs by SRB assay; settings: HCT-116, 48 h, read-out: GI; summary of the method: as §1
TK-10 = experiment: Growth inhibition of human TK10 cells at 10 uM after 48 hrs by SRB assay; settings: TK-10, 48 h, read-out: GI; summary of the method: as §1
[13] = Growth inhibition of human HOP92 cells at 10 uM after 48 hrs by SRB assay; settings: HOP-92, 48 h, read-out: GI; summary of the method: as §1

SMILES	inhibition of growth at 10 µM (SK-MEL-2) [%]	inhibition of growth at 10 µM [1] [%]	inhibition of growth at 10 µM (NCI-H226) [%]	inhibition of growth at 10 µM [2] [%]	inhibition of growth at 10 µM (MDA-MB-231) [%]	inhibition of growth at 10 µM (PC-3) [%]	inhibition of growth at 10 µM (MDA-MB-435) [%]	inhibition of growth at 10 µM [3] [%]	inhibition of growth at 10 µM [4] [%]	inhibition of growth at 10 µM (NCI-H322M) [%]	inhibition of growth at 10 µM (SK-OV-3) [%]	inhibition of growth at 10 µM (HOP-62) [%]	inhibition of growth at 10 µM (SW-620) [%]	inhibition of growth at 10 µM (IGROV-1) [%]	inhibition of growth at 10 µM (Malme-3M) [%]	inhibition of growth at 10 µM (SN12C) [%]	inhibition of growth at 10 µM (COLO 205) [%]	inhibition of growth at 10 µM (DU-145) [%]	inhibition of growth at 10 µM (NCI-H460) [%]	inhibition of growth at 10 µM (SNB-19) [%]	also measured
Cc1ccc(-c2nc3ccc(Cl)cc3c(=O)n2/N=C/c2ccccc2)cc1	< 10	73	14	22	41	30	34	18	33	24	64	98	23	43	35	32	34	27	23	25	inhibition of growth at 10 µM (CCRF-CEM): < 10%; inhibition of growth at 10 µM (SR): 20%; inhibition of growth at 10 µM (NCI-H522): 52%; inhibition of growth at 10 µM [5]: 14%; inhibition of growth at 10 µM [6]: 30%; inhibition of growth at 10 µM (786-0): 30%; inhibition of growth at 10 µM [7]: 23%; inhibition of growth at 10 µM (M14): 29%; inhibition of growth at 10 µM (U-251): 88%; inhibition of growth at 10 µM [8]: < 10%; inhibition of growth at 10 µM [9]: 11%; inhibition of growth at 10 µM [10]: < 10%; inhibition of growth at 10 µM [11]: 42%; inhibition of growth at 10 µM (SK-MEL-5): < 10%; inhibition of growth at 10 µM (K562): < 10%; inhibition of growth at 10 µM [12]: 40%; inhibition of growth at 10 µM (HCT-116): 47%; inhibition of growth at 10 µM (TK-10): 26%
Cc1ccc(-c2nc3ccc(Cl)cc3c(=O)n2NC(=O)CNN)cc1	< 10	23	35	54	62	33	< 10	18	25	29	84	83	28	41	14	33	28	28	49	22	inhibition of growth at 10 µM (CCRF-CEM): < 10%; inhibition of growth at 10 µM (SR): 13%; inhibition of growth at 10 µM (NCI-H522): 61%; inhibition of growth at 10 µM [5]: 16%; inhibition of growth at 10 µM [6]: 24%; inhibition of growth at 10 µM (786-0): 22%; inhibition of growth at 10 µM [7]: 18%; inhibition of growth at 10 µM (M14): 17%; inhibition of growth at 10 µM (U-251): 58%; inhibition of growth at 10 µM [8]: < 10%; inhibition of growth at 10 µM [9]: 27%; inhibition of growth at 10 µM [10]: < 10%; inhibition of growth at 10 µM [11]: 45%; inhibition of growth at 10 µM (SK-MEL-5): 11%; inhibition of growth at 10 µM (K562): 11%; inhibition of growth at 10 µM [12]: 34%; inhibition of growth at 10 µM (HCT-116): 46%; inhibition of growth at 10 µM (TK-10): 61%
Cc1ccc(C(=O)Nc2ccc(Cl)cc2C(=O)Nc2ccccc2)cc1	< 10	< 10	< 10	29	16	15	11	14	< 10	< 10	12	29	< 10	< 10	12	< 10	< 10	< 10	< 10	13	inhibition of growth at 10 µM (NCI-H522): 21%; inhibition of growth at 10 µM [5]: 11%; inhibition of growth at 10 µM [6]: < 10%; inhibition of growth at 10 µM (786-0): < 10%; inhibition of growth at 10 µM (M14): < 10%; inhibition of growth at 10 µM (U-251): 14%; inhibition of growth at 10 µM [8]: < 10%; inhibition of growth at 10 µM [13]: < 10%; inhibition of growth at 10 µM [9]: < 10%; inhibition of growth at 10 µM [10]: < 10%; inhibition of growth at 10 µM [11]: < 10%; inhibition of growth at 10 µM (SK-MEL-5): 13%; inhibition of growth at 10 µM [12]: < 10%; inhibition of growth at 10 µM (HCT-116): < 10%; inhibition of growth at 10 µM (TK-10): < 10%
Cc1ccc(-c2nc3ccc(Cl)cc3c(=O)n2NC(=O)CN)cc1	< 10	< 10	11	15	< 10	< 10	< 10	11	11	< 10	< 10	15	< 10	< 10	< 10	< 10	< 10	< 10	< 10	< 10	inhibition of growth at 10 µM (CCRF-CEM): 14%; inhibition of growth at 10 µM (SR): < 10%; inhibition of growth at 10 µM (NCI-H522): < 10%; inhibition of growth at 10 µM [6]: < 10%; inhibition of growth at 10 µM (786-0): < 10%; inhibition of growth at 10 µM [7]: < 10%; inhibition of growth at 10 µM (M14): 11%; inhibition of growth at 10 µM (U-251): < 10%; inhibition of growth at 10 µM [8]: < 10%; inhibition of growth at 10 µM [13]: < 10%; inhibition of growth at 10 µM [9]: < 10%; inhibition of growth at 10 µM [10]: < 10%; inhibition of growth at 10 µM [11]: < 10%; inhibition of growth at 10 µM (SK-MEL-5): < 10%; inhibition of growth at 10 µM (K562): < 10%; inhibition of growth at 10 µM [12]: 22%; inhibition of growth at 10 µM (HCT-116): 11%; inhibition of growth at 10 µM (TK-10): < 10%
